# Measured values published in publication PMC2875079 (Journal of medicinal chemistry, 2010).
# T1: mouse SphK2 (Mus musculus, UniProt Q9JIA7)
# T1 sequence (Q9JIA7 1-617): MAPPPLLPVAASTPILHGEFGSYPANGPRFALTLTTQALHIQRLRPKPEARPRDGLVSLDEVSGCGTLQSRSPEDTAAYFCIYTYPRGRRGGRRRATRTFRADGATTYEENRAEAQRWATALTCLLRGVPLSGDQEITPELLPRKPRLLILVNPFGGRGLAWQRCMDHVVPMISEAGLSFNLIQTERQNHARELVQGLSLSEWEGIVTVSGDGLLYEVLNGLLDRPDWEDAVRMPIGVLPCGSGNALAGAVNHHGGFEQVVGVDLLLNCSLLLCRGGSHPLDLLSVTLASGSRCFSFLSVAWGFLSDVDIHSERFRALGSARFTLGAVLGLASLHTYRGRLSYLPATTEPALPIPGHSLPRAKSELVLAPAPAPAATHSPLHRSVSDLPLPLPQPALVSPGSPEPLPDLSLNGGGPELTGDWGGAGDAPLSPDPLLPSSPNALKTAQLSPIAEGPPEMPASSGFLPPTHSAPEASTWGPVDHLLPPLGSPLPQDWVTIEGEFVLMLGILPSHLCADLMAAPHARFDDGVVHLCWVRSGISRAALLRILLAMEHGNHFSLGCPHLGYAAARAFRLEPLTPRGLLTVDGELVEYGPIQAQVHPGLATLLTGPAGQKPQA
# T2: diacylglycerol kinase type δ1 (Homo sapiens, UniProt Q16760)
# T2 sequence (Q16760 1-1170 isoform Q16760-2): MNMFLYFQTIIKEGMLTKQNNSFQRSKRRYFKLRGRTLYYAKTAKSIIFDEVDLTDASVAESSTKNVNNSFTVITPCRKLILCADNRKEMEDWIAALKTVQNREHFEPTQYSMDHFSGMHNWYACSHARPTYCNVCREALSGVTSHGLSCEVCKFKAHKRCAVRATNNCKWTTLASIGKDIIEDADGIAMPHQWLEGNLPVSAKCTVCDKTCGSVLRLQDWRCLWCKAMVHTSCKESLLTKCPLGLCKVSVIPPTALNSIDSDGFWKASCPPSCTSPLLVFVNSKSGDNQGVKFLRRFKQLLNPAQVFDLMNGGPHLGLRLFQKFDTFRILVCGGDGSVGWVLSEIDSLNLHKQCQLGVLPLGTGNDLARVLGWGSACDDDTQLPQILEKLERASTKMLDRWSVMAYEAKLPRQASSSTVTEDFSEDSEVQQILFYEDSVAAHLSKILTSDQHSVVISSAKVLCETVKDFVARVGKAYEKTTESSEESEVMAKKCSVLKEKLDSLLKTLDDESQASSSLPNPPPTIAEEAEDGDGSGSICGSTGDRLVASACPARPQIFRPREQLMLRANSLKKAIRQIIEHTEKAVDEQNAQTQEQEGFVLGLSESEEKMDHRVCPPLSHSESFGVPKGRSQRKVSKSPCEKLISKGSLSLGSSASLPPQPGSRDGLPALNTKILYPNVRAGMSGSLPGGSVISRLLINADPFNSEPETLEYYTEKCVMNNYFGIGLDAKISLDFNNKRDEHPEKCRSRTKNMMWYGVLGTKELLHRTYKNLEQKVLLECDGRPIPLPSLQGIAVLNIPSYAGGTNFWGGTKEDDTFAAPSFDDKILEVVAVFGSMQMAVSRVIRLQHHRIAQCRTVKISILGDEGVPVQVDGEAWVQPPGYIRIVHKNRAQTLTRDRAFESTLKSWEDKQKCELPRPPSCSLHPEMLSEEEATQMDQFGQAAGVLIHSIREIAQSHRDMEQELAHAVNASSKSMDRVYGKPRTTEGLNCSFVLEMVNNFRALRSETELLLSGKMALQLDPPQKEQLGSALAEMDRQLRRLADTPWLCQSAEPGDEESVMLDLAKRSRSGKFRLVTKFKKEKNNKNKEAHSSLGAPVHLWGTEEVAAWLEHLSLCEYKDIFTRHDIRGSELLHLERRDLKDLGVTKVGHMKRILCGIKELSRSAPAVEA
# B1: Human SphK1 (Homo sapiens) (protein)
# chain: MDPAGGPRGVLPRPCRVLVLLNPRGGKGKALQLFRSHVQPLLAEAEISFTLMLTERRNHARELVRSEELGRWDALVVMSGDGLMHEVVNGLMERPDWETAIQKPLCSLPAGSGNALAASLNHYAGYEQVTNEDLLTNCTLLLCRRLLSPMNLLSLHTASGLRLFSVLSLAWGFIADVDLESEKYRRLGEMRFTLGTFLRLAALRTYRGRLAYLPVGRVGSKTPASPVVVQQGPVDAHLVPLEEPVPSHWTVVPDEDFVLVLALLHSHLGSEMFAAPMGRCAAGVMHLFYVRAGVSRAMLLRLFLAMEKGRHMEYECPYLVYVPVVAFRLEPKDGKGVFAVDGELMVSEAVQGQVHPNYFWMVSGCVEPPPSWKPQQMPPPEEPL
# B2: mouse SphK2 (Mus musculus) (protein)
# chain: T1 sequence (Q9JIA7 1-617)
# Assays:
# SphKs = conditions: cited from earlier work
# [1] = in water and DMSO; cited from earlier work
# SphK1 = conditions: read-out: KM of SphK1 for sphingosine; cited from earlier work
# SphK2 = conditions: read-out: KM of SphK2 for sphingosine; cited from earlier work
# [2] = test system: vascular smooth muscle cells; experiment: Cytotoxicity on visual microscopic inspection; type: cell-based; conditions: 10% FBS + compound (10 μM), light microscopy; Figure 3E
# Method in brief: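 Rat aortic vascular smooth muscle cells were imaged by light microscopy at 20× magnification. Conditions were untreated control, 10% FBS, and 10% FBS plus test compound at 10 μM. Cytotoxicity was judged by visual inspection.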
# [3] = test system: vascular smooth muscle cells; experiment: Intracellular S1P concentration by LC/MS in serum-stimulated smooth muscle cells; type: cell-based, rat; conditions: pre-treated 30 min, then 10% serum; Figure 3C
# Method in brief: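 Rat aortic smooth muscle cells were pre-treated with test compound for 30 min, then given 10% FBS for 12 h. Cells were washed in PBS and scraped into ice-cold MeOH, then extracted with CHCl3/0.1 M HCl containing 50 pmol C17 S1P internal standard. The organic phase was acetylated (acetic anhydride/pyridine). Analysis used C8 LC with […] ESI-MS/MS (BisAcS1P 462/402), quantified against calibration curves. N=2 biological replicates; mean ± st dev.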
# [4] = test system: vascular smooth muscle cells; experiment: Smooth muscle cell proliferation, BrdU incorporation; type: cell-based, rat; conditions: pre-treated 30 min, 10% serum 24 hours, Figure 3D
# Method in brief: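 Rat aortic vascular smooth muscle cells were pre-treated 30 min with a dose range of test compound, then stimulated with 10% FBS for 24 h. Proliferation was read as BrdU (10 μM) incorporation by immunoassay. N=6 biological replicates; mean ± st dev; P < 0.05 marked.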
# mouse SphK2 = biological target: T1, mouse SphK2; experiment: Sphingosine kinase assay, recombinant SphK2; type: biochemical; conditions: for Inhibition of SphK2: at concentrations up to 100 μM
# Human SphK1 = Human SphK1 (Homo sapiens, UniProt Q9NYA1); experiment: Sphingosine kinase assay, recombinant SphK1; type: biochemical; conditions: for Inhibition of SphK1: at concentrations up to 100 μM
# [5] = test system: vascular smooth muscle cells; experiment: Cell viability / cytotoxic response, Promega MultiTox-Fluor Assay; type: cell-based; conditions: 0.001 μM – 100 μM, Figure 3F
# Method in brief: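 Rat aortic vascular smooth muscle cells, cultured in vitro. Test compound applied at 0.001–100 μM, with 20 μM cyclosporine A as comparator. Cytotoxicity read with the MultiTox-Fluor fluorescence kit. N=3 biological replicates; mean ± st dev; P < 0.05 marked.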
# [6] = biological target: T2, diacylglycerol kinase type δ1; experiment: Specificity test at recombinant diacylglycerol kinase type δ1; type: biochemical; conditions: at concentrations up to 100 μM
# [7] = biological target: diacylglycerol kinase type γ (Homo sapiens, UniProt P49619); experiment: Specificity test at recombinant diacylglycerol kinase type γ; type: biochemical; conditions: at concentrations up to 100 μM
# diacylglycerol kinase type γ, sequence (P49619 whole entry): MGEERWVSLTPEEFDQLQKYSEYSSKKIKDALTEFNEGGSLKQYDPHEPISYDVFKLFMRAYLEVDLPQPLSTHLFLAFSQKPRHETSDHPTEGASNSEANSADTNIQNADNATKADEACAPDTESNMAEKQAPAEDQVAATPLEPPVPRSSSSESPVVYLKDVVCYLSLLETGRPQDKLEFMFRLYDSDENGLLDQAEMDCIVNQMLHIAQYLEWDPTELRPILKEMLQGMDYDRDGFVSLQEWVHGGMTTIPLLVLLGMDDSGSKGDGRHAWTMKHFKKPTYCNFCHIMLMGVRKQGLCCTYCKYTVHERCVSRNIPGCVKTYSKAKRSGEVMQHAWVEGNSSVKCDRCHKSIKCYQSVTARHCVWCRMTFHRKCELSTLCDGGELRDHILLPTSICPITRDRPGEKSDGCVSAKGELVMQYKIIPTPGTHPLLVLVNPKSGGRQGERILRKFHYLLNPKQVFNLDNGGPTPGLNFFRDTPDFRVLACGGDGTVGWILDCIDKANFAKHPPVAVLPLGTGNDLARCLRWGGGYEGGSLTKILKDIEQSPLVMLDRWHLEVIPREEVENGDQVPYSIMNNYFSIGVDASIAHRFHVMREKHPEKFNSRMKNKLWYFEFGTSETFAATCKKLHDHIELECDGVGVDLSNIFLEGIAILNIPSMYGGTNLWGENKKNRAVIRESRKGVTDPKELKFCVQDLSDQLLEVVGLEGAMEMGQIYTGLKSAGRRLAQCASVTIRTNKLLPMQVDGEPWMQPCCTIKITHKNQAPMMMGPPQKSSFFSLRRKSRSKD
# PKCα = PKCα (Homo sapiens, UniProt P17252); experiment: Specificity test at PKCα; type: biochemical; conditions: at concentrations up to 10 μM
# [8] = biological target: diacylglycerol kinase type ζ (Homo sapiens, UniProt Q13574); experiment: Specificity test at recombinant diacylglycerol kinase type ζ; type: biochemical; conditions: at concentrations up to 100 μM
# diacylglycerol kinase type ζ, sequence (Q13574 whole entry): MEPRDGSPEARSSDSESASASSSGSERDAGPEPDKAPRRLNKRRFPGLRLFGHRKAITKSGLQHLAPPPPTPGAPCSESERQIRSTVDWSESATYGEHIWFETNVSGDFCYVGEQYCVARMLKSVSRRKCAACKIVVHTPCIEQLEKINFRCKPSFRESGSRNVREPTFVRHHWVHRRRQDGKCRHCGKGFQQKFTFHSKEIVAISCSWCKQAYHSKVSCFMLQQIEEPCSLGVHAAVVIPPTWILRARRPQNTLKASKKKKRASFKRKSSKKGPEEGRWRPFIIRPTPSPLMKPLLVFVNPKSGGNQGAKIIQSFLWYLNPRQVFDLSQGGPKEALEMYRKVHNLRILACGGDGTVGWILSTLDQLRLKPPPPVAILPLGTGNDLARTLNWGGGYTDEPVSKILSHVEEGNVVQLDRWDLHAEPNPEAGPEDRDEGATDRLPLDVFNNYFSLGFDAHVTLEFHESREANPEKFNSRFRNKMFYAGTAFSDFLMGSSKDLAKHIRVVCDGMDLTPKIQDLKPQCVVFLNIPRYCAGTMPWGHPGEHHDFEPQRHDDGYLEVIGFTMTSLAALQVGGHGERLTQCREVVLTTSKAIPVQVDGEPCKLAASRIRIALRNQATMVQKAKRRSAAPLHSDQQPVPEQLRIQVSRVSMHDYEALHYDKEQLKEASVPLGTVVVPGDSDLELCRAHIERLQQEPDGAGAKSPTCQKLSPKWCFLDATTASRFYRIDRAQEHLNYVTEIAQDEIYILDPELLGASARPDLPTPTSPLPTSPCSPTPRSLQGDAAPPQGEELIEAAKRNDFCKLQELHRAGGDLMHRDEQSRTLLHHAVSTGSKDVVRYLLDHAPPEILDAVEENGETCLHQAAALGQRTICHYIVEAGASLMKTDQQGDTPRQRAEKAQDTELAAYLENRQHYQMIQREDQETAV
# [9] = substrate: CCCCCCCCCCCCC/C=C/[C@@H](O)[C@@H](N)CO; experiment: Sphingosine kinase assay, recombinant SphK1; type: biochemical, human; conditions: other: substrate D-erythro-sphingosine, absence of inhibitor
# [10] = substrate: CCCCCCCCCCCCC/C=C/[C@@H](O)[C@@H](N)CO; experiment: Sphingosine kinase assay, recombinant SphK2; type: biochemical, mouse; conditions: other: substrate D-erythro-sphingosine, absence of inhibitor
molecule,measurement,setting,value
CCCCCCCCCCCCC/C=C/[C@@H](O)[C@H](N)CO [D-(+)-threo-sphingosine],Inhibition of the SphKs,SphKs,weak inhibitor
Cn1cc(NC(=O)c2cc(NC(=O)c3cc(NC=O)cn3C)cn2C)cc1C(=O)NCCC(=N)N [Distamycin A],pKa,[1],11.6
"CCCCCCCCCCCCC/C=C/[C@@H](O)[C@@H](N)CO [Sphingosine, D-erythro-sphingosine]",Km,SphK1,~10 µM
same,Km,SphK2,~5 µM
"CCCCCCCCc1ccc(C(=O)N[C@@H](C)C(=N)N)cc1.Cl [compound 9, (S)-N-(1-amino-1-iminopropan-2-yl)-4-octylbenzamide hydrochloride]",Cytotoxicity on visual microscopic inspection,[2],not cytotoxic
same,Serum-induced changes in S1P intracellular concentration,[3],blocked
same,Blocked serum-induced smooth muscle cell proliferation,[4],blocked
same,Ki,mouse SphK2,20 µM
same,Ki,Human SphK1,55 µM
same,Cytotoxicity/death in cell viability assay,[5],did not induce cytotoxicity/death
"CCCCCCCCc1ccc(C(=O)N[C@@H](C)C(=O)O)cc1 [compound 12, (S)-2-(4-octylbenzamido)propanoic acid]",Inhibition of SphK2,mouse SphK2,no inhibition
same,Inhibition of SphK1,Human SphK1,no inhibition
"CCCCCCCCc1ccc(C(=O)N[C@@H](C)C(N)=O)cc1 [compound 13, (S)-N-(1-amino-1-oxopropan-2-yl)-4-octylbenzamide]",Inhibition of SphK2,mouse SphK2,no inhibition
same,Inhibition of SphK1,Human SphK1,no inhibition
"CCCCCCCCCCCCc1ccc(C(=O)NC2(C(=N)N)CC2)cc1.Cl [compound 23, N-(1-carbamimidoylcyclopropyl)-4-dodecylbenzamide hydrochloride]",Inhibition of diacylglycerol kinase type δ1,[6],no inhibition
same,Inhibition of diacylglycerol kinase type γ,[7],no inhibition
same,Inhibition of PKCα,PKCα,no inhibition
same,Inhibition of diacylglycerol kinase type ζ,[8],no inhibition
"CCCCCCCCCCCCc1ccc(NC(=O)C2(C(=N)N)CC2)cc1.Cl [compound 28, 1-carbamimidoyl-N-(4-dodecylphenyl)cyclopropanecarboxamide hydrochloride]",Inhibition of diacylglycerol kinase type δ1,[6],no inhibition
same,Ki,mouse SphK2,6 µM
same,Inhibition of diacylglycerol kinase type γ,[7],no inhibition
same,Inhibition of PKCα,PKCα,no inhibition
same,Inhibition of diacylglycerol kinase type ζ,[8],no inhibition
B1,Km,[9],10 µM
B2,Km,[10],5 µM
